Assay results taken from ChEMBL document CHEMBL1153746, “Mansouramycins A-D, cytotoxic isoquinolinequinones from a marine streptomycete” (J Nat Prod, 2009).

Experiments:
[1] = Cytotoxicity against human GXF251L cells after 4 days by propidium iodide assay; format: functional, cell-based; details: GXF 251L, 96 h
Summary of the method: (§1)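 Monolayer cell proliferation assay across a panel of up to 36 human tumour lines covering 14 solid tumour types. Lines came either from patient tumours grown as subcutaneous xenografts in NMRI nu/nu mice or from culture collections (ATCC, NCI, DSMZ). Potency is given as IC50.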

[2] = system: LNCaP; assay: Cytotoxicity against human LNCAP cells after 4 days by propidium iodide assay; format: functional, cell-based; details: 96 h; summary of the method: as §1
[3] = system: MCF7; assay: Cytotoxicity against human MCF7 cells after 4 days by propidium iodide assay; format: functional, cell-based; details: MCF7, 96 h; summary of the method: as §1
[4] = system: DU-145; assay: Cytotoxicity against human DU145 cells after 4 days by propidium iodide assay; format: functional, cell-based; details: DU-145, 96 h; summary of the method: as §1
[5] = Cytotoxicity against human 1121L cells after 4 days by propidium iodide assay; format: functional, cell-based; details: 96 h; summary of the method: as §1
[6] = system: CWR22R; assay: Cytotoxicity against human 22Rv1 cells after 4 days by propidium iodide assay; format: functional, cell-based; details: 22Rv1, 96 h; summary of the method: as §1
[7] = Cytotoxicity against human 536L cells after 4 days by propidium iodide assay; format: functional, cell-based; details: 96 h; summary of the method: as §1
[8] = Cytotoxicity against human 1657L cells after 4 days by propidium iodide assay; format: functional, cell-based; details: 96 h; summary of the method: as §1
[9] = Cytotoxicity against human RXF 944L cells after 4 days by propidium iodide assay; format: functional, cell-based; details: 96 h; summary of the method: as §1
[10] = Cytotoxicity against human 1218L cells after 4 days by propidium iodide assay; format: functional, cell-based; details: 96 h; summary of the method: as §1
[11] = Cytotoxicity against human 514L cells after 4 days by propidium iodide assay; format: functional, cell-based; details: 96 h; summary of the method: as §1
[12] = Cytotoxicity against human UXF 1138L cells after 4 days by propidium iodide assay; format: functional, cell-based; details: 96 h; summary of the method: as §1
[13] = Cytotoxicity against human 1619L cells after 4 days by propidium iodide assay; format: functional, cell-based; details: 96 h; summary of the method: as §1
[14] = Cytotoxicity against human BXF T24 cells after 4 days by propidium iodide assay; format: functional, cell-based; details: T-24, 96 h; summary of the method: as §1
[15] = Cytotoxicity against human 393NL cells after 4 days by propidium iodide assay; format: functional, cell-based; details: 96 h; summary of the method: as §1
[16] = system: SF-268; assay: Cytotoxicity against human SF268 cells after 4 days by propidium iodide assay; format: functional, cell-based; details: SF-268, 96 h; summary of the method: as §1
[17] = system: HCT-116; assay: Cytotoxicity against human HCT116 cells after 4 days by propidium iodide assay; format: functional, cell-based; details: HCT-116, 96 h; summary of the method: as §1
[18] = Cytotoxicity against human PC3M cells after 4 days by propidium iodide assay; format: functional, cell-based; details: PC-3M, 96 h; summary of the method: as §1
[19] = Cytotoxicity against human 289L cells after 4 days by propidium iodide assay; format: functional, cell-based; details: 96 h; summary of the method: as §1
[20] = Cytotoxicity against human 899L cells after 4 days by propidium iodide assay; format: functional, cell-based; details: 96 h; summary of the method: as §1
[21] = Cytotoxicity against human 394NL cells after 4 days by propidium iodide assay; format: functional, cell-based; details: 96 h; summary of the method: as §1
[22] = Cytotoxicity against human 1781L cells after 4 days by propidium iodide assay; format: functional, cell-based; details: 96 h; summary of the method: as §1
[23] = Cytotoxicity against human 629L cells after 4 days by propidium iodide assay; format: functional, cell-based; details: 96 h; summary of the method: as §1
[24] = Cytotoxicity against human RXF 486L cells after 4 days by propidium iodide assay; format: functional, cell-based; details: 96 h; summary of the method: as §1
[25] = system: OVCAR-3; assay: Cytotoxicity against human OVCAR-3 cells after 4 days by propidium iodide assay; format: functional, cell-based; details: OVCAR-3, 96 h; summary of the method: as §1
[26] = Cytotoxicity against human MAXF 401NL cells after 4 days by propidium iodide assay; format: functional, cell-based; details: 96 h; summary of the method: as §1
[27] = Cytotoxicity against human LXFL 529L cells after 4 days by propidium iodide assay; format: functional, cell-based; details: 96 h; summary of the method: as §1
[28] = system: PANC-1; assay: Cytotoxicity against human PANC1 cells after 4 days by propidium iodide assay; format: functional, cell-based; details: PANC-1, 96 h; summary of the method: as §1
[29] = Cytotoxicity against human MEXF 462NL cells after 4 days by propidium iodide assay; format: functional, cell-based; details: 96 h; summary of the method: as §1
[30] = system: HT-29; assay: Cytotoxicity against human HT-29 cells after 4 days by propidium iodide assay; format: functional, cell-based; details: HT-29, 96 h; summary of the method: as §1
[31] = Cytotoxicity against human 498NL cells after 4 days by propidium iodide assay; format: functional, cell-based; details: 96 h; summary of the method: as §1
[32] = Cytotoxicity against human 276L cells after 4 days by propidium iodide assay; format: functional, cell-based; details: 96 h; summary of the method: as §1
[33] = Cytotoxicity against human 526L cells after 4 days by propidium iodide assay; format: functional, cell-based; details: 96 h; summary of the method: as §1
[34] = Cytotoxicity against human 520L cells after 4 days by propidium iodide assay; format: functional, cell-based; details: 96 h; summary of the method: as §1
[35] = Cytotoxicity against human 1752L cells after 4 days by propidium iodide assay; format: functional, cell-based; details: 96 h; summary of the method: as §1
[36] = system: NCI-H460; assay: Cytotoxicity against human H460 cells after 4 days by propidium iodide assay; format: functional, cell-based; details: NCI-H460, 96 h; summary of the method: as §1
[37] = system: Streptomyces viridochromogenes; assay: Antibacterial activity against Streptomyces viridochromogenes at […] by agar diffusion test; format: functional
[38] = system: Candida albicans; assay: Antifungal activity against Candida albicans at […] by agar diffusion test; format: functional
[39] = system: Chlorella vulgaris; assay: Antialgal activity against Chlorella vulgaris at […] by agar diffusion test; format: functional
[40] = system: Staphylococcus aureus; assay: Antibacterial activity against Staphylococcus aureus at […] by agar diffusion test; format: functional
[41] = system: Desmodesmus subspicatus; assay: Antialgal activity against Scenedesmus subspicatus at […] by agar diffusion test; format: functional
[42] = system: Chlorella sorokiniana; assay: Antialgal activity against Chlorella sorokiniana at […] by agar diffusion test; format: functional
[43] = system: Rhizomucor miehei; assay: Antifungal activity against Mucor miehei at […] by agar diffusion test; format: functional
[44] = system: Bacillus subtilis; assay: Antibacterial activity against Bacillus subtilis at […] by agar diffusion test; format: functional
[45] = system: Escherichia coli; assay: Antibacterial activity against Escherichia coli at […] by agar diffusion test; format: functional
[46] = in the assay text read “MTT assay” for “propidium iodide assay”

CNC1=CC(=O)c2cc(C(=O)OC)ncc2C1=O
IC50 [1]: 0.167 µM | IC50 [2]: 1.43 µM | IC50 [3]: 12 nM | IC50 [4]: 992 nM | IC50 [5]: 0.15 µM | IC50 [6]: 0.671 µM | IC50 [7]: 146 nM | IC50 [8]: 0.061 µM | IC50 [9]: 0.02 µM | IC50 [10]: 0.134 µM | IC50 [11]: 12 nM | IC50 [12]: 0.012 µM | IC50 [13]: 0.045 µM | IC50 [14]: 0.008 µM | IC50 [15]: 0.122 µM | IC50 [16]: 0.008 µM | IC50 [17]: 0.114 µM | IC50 [18]: 0.215 µM | IC50 [19]: 0.13 µM | IC50 [20]: 0.134 µM | IC50 [21]: 0.106 µM | IC50 [22]: 0.114 µM | IC50 [23]: 16 nM | IC50 [24]: 1.65 µM | IC50 [25]: 0.012 µM | IC50 [26]: 0.195 µM | IC50 [27]: 0.089 µM | IC50 [28]: 0.549 µM | IC50 [29]: 0.179 µM | IC50 [30]: 146 nM | IC50 [31]: 0.13 µM | IC50 [32]: 8 nM | IC50 [33]: 0.11 µM | IC50 [34]: 12 nM | IC50 [35]: 0.13 µM | IC50 [36]: 0.134 µM

CNC1=CC(=O)c2c(cnc(C)c2C)C1=O [MANSOURAMYCIN A]
diameter of the inhibition zone (DIZ) [37]: 0 mm | IC50 [1]: 31.9 µM | IC50 [2]: 21.7 µM | IC50 [3]: 2340 nM | IC50 [4]: 1250 nM | IC50 [5]: 27.1 µM | IC50 [6]: 21.7 µM | IC50 [7]: 710 nM | IC50 [8, 46]: 26 µM | IC50 [9]: 18.1 µM | IC50 [10]: 28.2 µM | diameter of the inhibition zone (DIZ) [38]: 0 mm | IC50 [11]: 2600 nM | IC50 [12, 46]: 18 µM | diameter of the inhibition zone (DIZ) [39]: 22 mm | IC50 [13, 46]: 13.2 µM | IC50 [14]: 12.6 µM | IC50 [15]: 18.7 µM | IC50 [16]: 14.4 µM | IC50 [17]: 9.11 µM | IC50 [18]: 32.6 µM | IC50 [19]: 19.1 µM | IC50 [20, 46]: 34.9 µM | IC50 [21]: 15.6 µM | IC50 [22]: 16.4 µM | IC50 [23]: 4100 nM | diameter of the inhibition zone (DIZ) [40]: 12 mm | IC50 [24]: 59.1 µM | diameter of the inhibition zone (DIZ) [41]: 25 mm | diameter of the inhibition zone (DIZ) [42]: 17 mm | IC50 [25, 46]: 32.3 µM | IC50 [26]: 47.8 µM | IC50 [27]: 12.4 µM | IC50 [28]: 26.8 µM | IC50 [29]: 49.9 µM | IC50 [30]: 4630 nM | IC50 [31]: 14.4 µM | IC50 [32]: 2440 nM | IC50 [33]: 19 µM | diameter of the inhibition zone (DIZ) [43]: 0 mm | diameter of the inhibition zone (DIZ) [44]: 10 mm | IC50 [34, 46]: 5450 nM | diameter of the inhibition zone (DIZ) [45]: 10 mm | IC50 [35]: 46.3 µM | IC50 [36]: 7.11 µM

O=S(=O)(O)O.Oc1cccc2cccnc12 [QUINOSOL]
diameter of the inhibition zone (DIZ) [37]: 0 mm | diameter of the inhibition zone (DIZ) [38]: 11 mm | diameter of the inhibition zone (DIZ) [39]: 25 mm | diameter of the inhibition zone (DIZ) [40]: 20 mm | diameter of the inhibition zone (DIZ) [41]: 27 mm | diameter of the inhibition zone (DIZ) [42]: 28 mm | diameter of the inhibition zone (DIZ) [43]: 30 mm | diameter of the inhibition zone (DIZ) [44]: 15 mm | diameter of the inhibition zone (DIZ) [45]: 15 mm
